Measured values reported in ChEMBL document CHEMBL4402598, “Design and Synthesis of Bitopic 2-Phenylcyclopropylmethylamine (PCPMA) Derivatives as Selective Dopamine D3 Receptor Ligands” (J Med Chem, 2020).

Key:
D(4) dopamine receptor = molecular target: T1, D(4) dopamine receptor (Homo sapiens, UniProt P21917); test: Displacement of [3H]-N-methylspiperone from recombinant human D4 receptor stably expressed in HEK cell membranes measured after 90 mins by microbeta scintillation counting method
T1 sequence (P21917 whole entry): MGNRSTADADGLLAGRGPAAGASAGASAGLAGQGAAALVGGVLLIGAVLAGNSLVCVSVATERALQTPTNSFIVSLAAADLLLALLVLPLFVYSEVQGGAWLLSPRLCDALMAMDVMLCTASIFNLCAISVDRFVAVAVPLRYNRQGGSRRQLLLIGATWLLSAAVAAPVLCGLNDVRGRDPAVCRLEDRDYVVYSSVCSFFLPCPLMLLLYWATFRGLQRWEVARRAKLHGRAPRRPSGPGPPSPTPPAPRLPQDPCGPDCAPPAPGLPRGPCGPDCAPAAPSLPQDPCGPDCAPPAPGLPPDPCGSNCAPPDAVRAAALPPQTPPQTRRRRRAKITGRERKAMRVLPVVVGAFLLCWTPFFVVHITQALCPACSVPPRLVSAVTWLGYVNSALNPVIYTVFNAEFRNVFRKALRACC

[1] = molecular target: T2, 5-hydroxytryptamine receptor 2C (Homo sapiens, UniProt P28335); test: Agonist activity at human 5HT2C receptor stably expressed in HEK293 cells co-expressing Gq assessed as induction of calcium mobilization measured at 1 sec interval for 60 secs by Fluo-4 calcium dye based FLIPR assay; type: functional, cell-based
T2 sequence (P28335 whole entry): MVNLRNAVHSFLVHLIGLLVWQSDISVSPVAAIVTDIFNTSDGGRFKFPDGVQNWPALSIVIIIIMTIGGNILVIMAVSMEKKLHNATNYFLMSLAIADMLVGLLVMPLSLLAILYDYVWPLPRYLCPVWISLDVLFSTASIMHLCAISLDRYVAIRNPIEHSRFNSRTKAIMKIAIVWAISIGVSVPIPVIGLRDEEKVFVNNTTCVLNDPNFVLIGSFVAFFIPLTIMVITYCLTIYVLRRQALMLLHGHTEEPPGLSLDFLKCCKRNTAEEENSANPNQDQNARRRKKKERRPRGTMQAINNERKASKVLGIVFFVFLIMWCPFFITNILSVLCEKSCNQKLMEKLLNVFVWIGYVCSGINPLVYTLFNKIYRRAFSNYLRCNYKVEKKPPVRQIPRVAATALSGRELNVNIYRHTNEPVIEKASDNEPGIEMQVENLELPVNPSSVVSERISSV
In short: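 HEK293 cells stably expressing 5-HT2C, plated overnight in DMEM with 1% dialyzed FBS (15,000 cells/well), loaded with Fluo-4 Direct in HBSS/20 mM HEPES pH 7.4/2.5 mM probenecid for 50 min at 37 °C, then 10 min at room temperature. FLIPR read 1/s for 2 min; 10 s baseline subtracted from peak within 60 s; fold of basal. Mean of ≥3 experiments.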

[2] = molecular target: 5-hydroxytryptamine receptor 2A (Homo sapiens, UniProt P28223); test: Agonist activity at 5HT2A receptor (unknown origin) expressed in HEK293 cells co-expressing Gq assessed as induction of calcium mobilization measured at 1 sec interval for 60 secs by Fluo-4 calcium dye based FLIPR assay; type: cell-based; conditions: hek293, 1 min
D(1B) dopamine receptor = D(1B) dopamine receptor (Homo sapiens, UniProt P21918); test: Displacement of [3H]-SCH23390 from recombinant human D5 receptor transiently expressed in HEKT cell membranes measured after 90 mins by microbeta scintillation counting method
[3] = molecular target: 5-hydroxytryptamine receptor 2B (Homo sapiens, UniProt P41595); test: Agonist activity at 5HT2B receptor (unknown origin) expressed in HEK293 cells co-expressing Gq assessed as induction of calcium mobilization measured at 1 sec interval for 60 secs by Fluo-4 calcium dye based FLIPR assay; type: cell-based; conditions: hek293, 1 min
[4] = molecular target: T2, 5-hydroxytryptamine receptor 2C; test: Displacement of [3H]-Mesulergine from recombinant human 5HT2C receptor expressed in HEKT cell membranes measured after 90 mins by microbeta scintillation counting method
D(1A) dopamine receptor = D(1A) dopamine receptor (Homo sapiens, UniProt P21728); test: Displacement of [3H]-SCH23390 from recombinant human D1 receptor transiently expressed in HEKT cell membranes measured after 90 mins by microbeta scintillation counting method
D(2) dopamine receptor = D(2) dopamine receptor (Homo sapiens, UniProt P14416); test: Displacement of [3H]-N-methylspiperone from recombinant human D2 receptor stably expressed in fibroblast cell membranes measured after 90 mins by microbeta scintillation counting method
Chain of D(2) dopamine receptor (P14416 whole entry): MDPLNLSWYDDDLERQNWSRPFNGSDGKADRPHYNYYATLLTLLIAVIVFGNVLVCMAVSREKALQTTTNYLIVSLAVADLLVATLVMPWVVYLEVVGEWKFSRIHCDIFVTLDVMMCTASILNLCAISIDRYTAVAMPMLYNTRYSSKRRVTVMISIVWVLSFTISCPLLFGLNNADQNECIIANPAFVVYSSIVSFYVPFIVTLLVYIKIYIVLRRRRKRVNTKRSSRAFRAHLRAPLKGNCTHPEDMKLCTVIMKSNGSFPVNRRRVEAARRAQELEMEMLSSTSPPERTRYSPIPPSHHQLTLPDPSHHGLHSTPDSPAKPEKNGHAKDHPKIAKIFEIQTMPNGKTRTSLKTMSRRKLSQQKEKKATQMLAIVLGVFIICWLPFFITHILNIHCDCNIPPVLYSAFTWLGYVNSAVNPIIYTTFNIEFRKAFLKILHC

Chain of 5-hydroxytryptamine receptor 2A (P28223 whole entry): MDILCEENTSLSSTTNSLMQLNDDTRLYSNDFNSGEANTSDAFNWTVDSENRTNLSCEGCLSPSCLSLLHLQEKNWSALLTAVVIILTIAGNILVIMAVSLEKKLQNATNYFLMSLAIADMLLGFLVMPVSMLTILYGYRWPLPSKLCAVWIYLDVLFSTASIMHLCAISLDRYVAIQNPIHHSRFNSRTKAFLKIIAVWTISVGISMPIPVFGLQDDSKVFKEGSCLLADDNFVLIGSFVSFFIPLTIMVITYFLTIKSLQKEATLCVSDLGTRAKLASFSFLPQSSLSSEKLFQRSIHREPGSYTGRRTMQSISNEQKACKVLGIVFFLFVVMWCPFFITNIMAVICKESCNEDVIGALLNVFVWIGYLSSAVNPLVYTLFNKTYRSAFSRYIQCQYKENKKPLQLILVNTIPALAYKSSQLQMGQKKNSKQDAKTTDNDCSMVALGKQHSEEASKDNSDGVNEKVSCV
Chain of 5-hydroxytryptamine receptor 2B (P41595 whole entry): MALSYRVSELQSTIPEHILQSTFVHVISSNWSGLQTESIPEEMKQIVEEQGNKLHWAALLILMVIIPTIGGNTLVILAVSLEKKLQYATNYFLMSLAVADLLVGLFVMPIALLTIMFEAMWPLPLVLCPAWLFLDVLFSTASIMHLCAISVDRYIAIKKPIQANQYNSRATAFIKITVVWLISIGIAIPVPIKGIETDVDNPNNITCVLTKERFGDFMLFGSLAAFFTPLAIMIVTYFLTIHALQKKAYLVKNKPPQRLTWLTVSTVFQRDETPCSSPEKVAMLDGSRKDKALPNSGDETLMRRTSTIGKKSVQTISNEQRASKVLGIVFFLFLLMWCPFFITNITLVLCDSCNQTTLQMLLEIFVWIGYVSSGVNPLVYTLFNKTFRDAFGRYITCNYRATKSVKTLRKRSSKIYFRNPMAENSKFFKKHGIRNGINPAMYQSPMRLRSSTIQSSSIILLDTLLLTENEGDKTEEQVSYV
Chain of D(1A) dopamine receptor (P21728 whole entry): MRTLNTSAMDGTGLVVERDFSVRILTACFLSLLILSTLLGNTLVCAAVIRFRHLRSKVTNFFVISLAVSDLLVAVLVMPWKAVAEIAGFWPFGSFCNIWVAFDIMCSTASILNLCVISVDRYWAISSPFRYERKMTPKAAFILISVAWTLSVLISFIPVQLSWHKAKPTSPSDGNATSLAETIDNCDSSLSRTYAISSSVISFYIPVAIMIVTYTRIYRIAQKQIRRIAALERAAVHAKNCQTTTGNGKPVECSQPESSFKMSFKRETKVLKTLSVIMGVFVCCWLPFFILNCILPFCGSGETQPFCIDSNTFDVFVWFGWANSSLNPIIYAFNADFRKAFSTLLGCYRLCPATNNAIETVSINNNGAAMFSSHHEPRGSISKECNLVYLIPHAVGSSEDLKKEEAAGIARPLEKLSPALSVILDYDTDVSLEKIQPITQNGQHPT
Chain of D(1B) dopamine receptor (P21918 whole entry): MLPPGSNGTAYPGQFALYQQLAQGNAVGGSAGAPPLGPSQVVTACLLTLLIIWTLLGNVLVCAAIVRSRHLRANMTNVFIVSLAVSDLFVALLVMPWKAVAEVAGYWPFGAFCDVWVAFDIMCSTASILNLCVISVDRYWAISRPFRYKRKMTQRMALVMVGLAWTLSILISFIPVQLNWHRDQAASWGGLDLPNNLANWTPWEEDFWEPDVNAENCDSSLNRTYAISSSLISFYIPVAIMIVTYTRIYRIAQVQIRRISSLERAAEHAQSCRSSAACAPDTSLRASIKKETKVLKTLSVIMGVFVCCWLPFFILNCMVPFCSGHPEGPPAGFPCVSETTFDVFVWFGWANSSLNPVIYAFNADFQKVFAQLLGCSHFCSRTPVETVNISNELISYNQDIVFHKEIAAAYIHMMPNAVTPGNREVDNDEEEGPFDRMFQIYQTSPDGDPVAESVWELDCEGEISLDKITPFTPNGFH

Ki (D(4) dopamine receptor) | EC50 [1] | Activity [2] | Ki (D(1B) dopamine receptor) | Activity [3] | Ki [4] | Ki (D(1A) dopamine receptor) | Ki (D(2) dopamine receptor) | Structure (SMILES)
912 nM | 738 nM | Active | > 5000 nM | Not Active | 44.7 nM | 2340 nM |  | CCCN(CCCCNC(=O)c1ccc(-c2ccccn2)cc1)C[C@H]1C[C@@H]1c1cccc(Cl)c1Cl.Cl
776 nM | 3540 nM | Active | > 5000 nM | Not Active | 138 nM | 1050 nM | 1150 nM | CCCN(CCCCNC(=O)c1ccc2ccccc2c1)C[C@H]1C[C@@H]1c1cccc(Cl)c1Cl.Cl
676 nM | 2550 nM | Active | > 5000 nM | Not Active | 61.7 nM | 1120 nM | 992 nM | CCCN(CCCCNC(=O)c1cc2ccccc2[nH]1)C[C@H]1C[C@@H]1c1cccc(Cl)c1Cl.Cl
